From ChEMBL document CHEMBL4382284, “Acrylamide Functional Group Incorporation Improves Drug-like Properties: An Example with EGFR Inhibitors” (ACS Med Chem Lett, 2019)
Values after ≈ are worked out from the molar mass of the structure shown.

Experiments:
[1] = Thermodynamic solubility of the compound in 1-octanol solution measured after 24 hrs by UV-HPLC analysis; type: physicochemical; conditions: read-out: Therm_solubility
[2] = 1-Octanol-buffer partition coefficient, log D of compound at pH 7.4 after 24 hrs by shake-flask method; type: physicochemical; conditions: for logD at 24 h: 1-octanol/buffer, pH 7.4
Outline: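 Shake-flask partition between 1-octanol and pH 7.4 aqueous solution, mixed at 1/2 (v/v) octanol/aqueous; log D taken at pH 7.4.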

[3] = Thermodynamic solubility of the compound in pH 7.4 phosphate buffered saline measured after 24 hrs by UV-HPLC analysis; type: physicochemical; conditions: read-out: Therm_solubility
[4] = GSH reactivity in pH 7.4 phosphate buffer assessed as half life measured every 15 mins by HPLC analysis; type: physicochemical; conditions: phosphate buffer with GSH
Outline: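 Half-life measured on incubation with glutathione at pH 7.4 and 37 °C, compound to glutathione 1/10.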

A549 = assay: Cytotoxicity against human A549 cells after 72 hrs by MTT assay; type: functional, cell-based; conditions: A549, 72 h
[5] = biological target: Epidermal growth factor receptor (Homo sapiens, UniProt P00533); assay: Inhibition of human EGFR using poly[Glu:Tyr] (4:1) as substrate measured after 20 mins in presence of [gamma33P]ATP by filter-binding assay
Sequence of Epidermal growth factor receptor (P00533 whole entry): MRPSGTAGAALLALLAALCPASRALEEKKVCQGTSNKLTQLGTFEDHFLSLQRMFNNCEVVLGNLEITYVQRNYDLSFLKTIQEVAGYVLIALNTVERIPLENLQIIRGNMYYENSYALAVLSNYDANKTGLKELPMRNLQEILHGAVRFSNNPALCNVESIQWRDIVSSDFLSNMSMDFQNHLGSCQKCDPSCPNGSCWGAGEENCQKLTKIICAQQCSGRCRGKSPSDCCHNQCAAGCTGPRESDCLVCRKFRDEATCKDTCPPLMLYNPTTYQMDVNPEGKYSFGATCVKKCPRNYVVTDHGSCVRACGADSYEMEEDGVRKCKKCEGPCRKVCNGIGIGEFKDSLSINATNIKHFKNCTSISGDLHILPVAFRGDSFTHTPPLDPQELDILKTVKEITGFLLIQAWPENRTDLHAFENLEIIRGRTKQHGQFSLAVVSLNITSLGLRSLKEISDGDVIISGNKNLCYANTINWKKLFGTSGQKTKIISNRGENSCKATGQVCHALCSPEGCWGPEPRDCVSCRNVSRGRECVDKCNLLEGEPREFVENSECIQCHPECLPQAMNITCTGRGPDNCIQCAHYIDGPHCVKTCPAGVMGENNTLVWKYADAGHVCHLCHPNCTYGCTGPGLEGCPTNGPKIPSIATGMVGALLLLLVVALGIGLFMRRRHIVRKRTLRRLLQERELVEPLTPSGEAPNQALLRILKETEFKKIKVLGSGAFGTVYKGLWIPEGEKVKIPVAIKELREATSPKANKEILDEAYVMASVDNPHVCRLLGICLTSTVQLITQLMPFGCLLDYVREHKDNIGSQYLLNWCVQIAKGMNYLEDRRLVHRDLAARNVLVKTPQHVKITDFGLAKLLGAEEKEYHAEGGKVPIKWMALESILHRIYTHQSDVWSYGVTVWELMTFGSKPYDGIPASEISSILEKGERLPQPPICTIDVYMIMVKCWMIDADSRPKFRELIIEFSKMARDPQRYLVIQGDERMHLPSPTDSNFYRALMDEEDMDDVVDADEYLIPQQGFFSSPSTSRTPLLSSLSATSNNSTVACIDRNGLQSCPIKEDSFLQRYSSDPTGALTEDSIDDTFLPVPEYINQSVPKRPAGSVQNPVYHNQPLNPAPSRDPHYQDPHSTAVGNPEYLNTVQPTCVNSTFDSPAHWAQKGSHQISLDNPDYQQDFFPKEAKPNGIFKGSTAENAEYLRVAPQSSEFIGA

Vero = assay: Cytotoxicity against African green monkey Vero cells assessed as reduction in cell viability after 72 hrs by MTT assay; type: ADME, cell-based; conditions: Chlorocebus sabaeus
[6] = biological target: Voltage-gated inwardly rectifying potassium channel KCNH2 (Homo sapiens, UniProt Q12809); assay: Inhibition of human ERG
Sequence of Voltage-gated inwardly rectifying potassium channel KCNH2 (Q12809 whole entry): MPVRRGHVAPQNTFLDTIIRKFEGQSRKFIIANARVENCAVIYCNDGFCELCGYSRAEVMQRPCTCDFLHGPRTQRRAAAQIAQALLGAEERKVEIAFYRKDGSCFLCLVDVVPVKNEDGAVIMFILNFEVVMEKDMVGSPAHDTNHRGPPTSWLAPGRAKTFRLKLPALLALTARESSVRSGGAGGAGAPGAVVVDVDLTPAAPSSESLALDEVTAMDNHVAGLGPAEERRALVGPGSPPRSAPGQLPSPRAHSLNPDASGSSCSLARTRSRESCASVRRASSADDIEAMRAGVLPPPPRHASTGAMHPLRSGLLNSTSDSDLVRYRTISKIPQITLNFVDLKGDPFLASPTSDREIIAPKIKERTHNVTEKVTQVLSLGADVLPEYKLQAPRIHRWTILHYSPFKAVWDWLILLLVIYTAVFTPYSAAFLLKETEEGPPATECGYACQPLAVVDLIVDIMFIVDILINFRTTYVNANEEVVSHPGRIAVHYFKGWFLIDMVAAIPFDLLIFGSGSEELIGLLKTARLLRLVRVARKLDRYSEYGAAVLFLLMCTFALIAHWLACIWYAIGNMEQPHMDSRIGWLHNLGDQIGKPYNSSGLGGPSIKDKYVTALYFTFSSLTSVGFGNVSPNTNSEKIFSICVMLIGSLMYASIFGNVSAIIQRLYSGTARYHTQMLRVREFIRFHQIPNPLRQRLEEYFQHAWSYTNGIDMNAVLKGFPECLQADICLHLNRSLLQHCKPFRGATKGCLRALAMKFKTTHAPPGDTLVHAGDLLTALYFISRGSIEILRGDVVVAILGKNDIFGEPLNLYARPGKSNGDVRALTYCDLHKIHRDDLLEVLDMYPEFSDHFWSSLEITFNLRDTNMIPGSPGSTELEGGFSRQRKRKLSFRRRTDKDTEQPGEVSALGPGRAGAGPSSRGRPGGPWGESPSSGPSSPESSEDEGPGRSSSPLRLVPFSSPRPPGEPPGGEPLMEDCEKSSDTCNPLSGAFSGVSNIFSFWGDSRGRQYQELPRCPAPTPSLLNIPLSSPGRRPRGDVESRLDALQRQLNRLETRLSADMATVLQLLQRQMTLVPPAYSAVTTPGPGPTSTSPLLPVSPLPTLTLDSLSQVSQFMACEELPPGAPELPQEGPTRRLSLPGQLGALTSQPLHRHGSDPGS

[7] = Cytotoxicity against human FHS cells assessed as reduction in cell viability after 72 hrs by MTT assay

Row | SMILES | solubility thermodynamic at 24 h [1] | solubility thermodynamic at 24 h [3] | IC50 (A549) | IC50 [5] | also measured
1 | C=CC(=O)N(c1ccc(Cl)c(Cl)c1)c1ncnc2cc(OC)c(OCCCN3CCOCC3)cc12 | 4470 µM (≈ 2310 µg/mL) | 630 µM (≈ 326 µg/mL) | 5720 nM | 31.7 nM | logD at 24 h [2]: 3.57; half-life [4]: 17 min
2 | C=CC(=O)N(c1ccc(F)c(Cl)c1)c1ncnc2cc(OC)c(OCCCN3CCOCC3)cc12 | 4540 to 4940 µM (≈ 2270 to 2470 µg/mL) | 1650 µM (≈ 827 µg/mL) | 150 nM | 65.2 nM | logD at 24 h [2]: 2.01; IC50 (Vero): > 10000 nM; IC50 [6]: > 10000 nM; inhibition (INH) ([6]; human): 20%; half-life [4]: 85.1 min; IC50 [7]: > 10000 nM
3 | C=CC(=O)N(c1ccc(Cl)cc1F)c1ncnc2cc(OC)c(OCCCN3CCOCC3)cc12 |  |  |  | 234 nM | 
4 | COc1cc2ncnc(Nc3cccc(Cl)c3F)c2cc1OC(=O)N1CCN(C)C[C@H]1C [AZD-3759] | 4540 µM (≈ 2090 µg/mL) | 20 µM (≈ 9.2 µg/mL) | 28700 nM |  | logD at 24 h [2]: 2.84
5 | C=CC(=O)N(c1ccc(F)c(F)c1)c1ncnc2cc(OC)c(OCCCN3CCOCC3)cc12 |  |  |  | 368 nM | 
6 | C=CC(=O)N(c1cccc(Cl)c1F)c1ncnc2cc(OC)c(OC(=O)N3CCN(C)C[C@H]3C)cc12 | 5020 µM (≈ 2580 µg/mL) | 30 µM (≈ 15.4 µg/mL) | 6100 nM |  | logD at 24 h [2]: 2.46; half-life [4]: 27.5 min
7 | C=CC(=O)N(c1cccc(Cl)c1F)c1ncnc2cc(OC)c(OCCCN3CCOCC3)cc12 | 5600 µM (≈ 2810 µg/mL) | 1200 µM (≈ 601 µg/mL) | 450 nM | 52.6 nM | logD at 24 h [2]: 2.64; half-life [4]: 49 min
8 | C=CC(=O)N(c1ccc(F)cc1F)c1ncnc2cc(OC)c(OCCCN3CCOCC3)cc12 |  |  |  | 302 nM | 
9 | C=CC(=O)N(c1ccc(OC)cc1F)c1ncnc2cc(OC)c(OCCCN3CCOCC3)cc12 |  |  |  | > 1000 nM | 
10 | C=CC(=O)N(c1cc(F)c(F)cc1F)c1ncnc2cc(OC)c(OCCCN3CCOCC3)cc12 |  |  |  | 500 nM | 
11 | COc1cc2ncnc(Nc3ccc(Cl)c(Cl)c3)c2cc1OCCCN1CCOCC1 | 4570 µM (≈ 2120 µg/mL) |  | 24700 nM | 1 nM | 
12 | COc1cc2ncnc(Nc3cccc(Cl)c3F)c2cc1OCCCN1CCOCC1 |  |  | 7510 nM |  | 
13 | C=CC(=O)N(c1ccc(F)c(C(F)(F)F)c1)c1ncnc2cc(OC)c(OCCCN3CCOCC3)cc12 |  |  |  | > 1000 nM | 
14 | C=CC(=O)N(c1cc(Cl)ccc1F)c1ncnc2cc(OC)c(OCCCN3CCOCC3)cc12 |  |  |  | 133 nM | 
15 | C=CC(=O)N(c1ccc(F)c(C)c1)c1ncnc2cc(OC)c(OCCCN3CCOCC3)cc12 |  |  |  | 499 nM | 
16 | C=CC(=O)N(c1cccc(C(F)(F)F)c1)c1ncnc2cc(OC)c(OCCCN3CCOCC3)cc12 |  |  |  | 844 nM | 
17 | COc1cc2ncnc(Nc3ccc(F)c(Cl)c3)c2cc1OCCCN1CCOCC1 [GEFITINIB] | 1400 µM (≈ 626 µg/mL) | < 10 µM |  |  | logD ([2]; octanol/water, pH 7.4, 24 h): 2.41
